According to ChEMBL document CHEMBL4330180, “Identification of Portimine B, a New Cell Permeable Spiroimine That Induces Apoptosis in Oral Squamous Cell Carcinoma” (ACS Med Chem Lett, 2019):
Active and inactive are the calls of the source. No cut-off for these calls is given here.

Legend:
[1] = Permeability of the compound at 100 uM after 6 hrs by PAMPA; type: ADME
UMSCC23 [2] = assay: Induction of apoptosis in human UMSCC23 cells assessed as increase in GADD45alpha mRNA expression at antiproliferative IC50 over 36 hrs by RT-qPCR analysis; type: functional, cell-based
Summary of the method: (§1)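 OCSCC cultures treated at the IC50 from the ATP proliferation assay. cDNA libraries were made from the treated cells and analysed for apoptotic transcripts by Taqman RT-qPCR. Three independent experiments were run, each in triplicate, with error bars given as SEM.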

UMSCC23 [3] = assay: Induction of apoptosis in human UMSCC23 cells assessed as increase in Bcl2 mRNA expression at antiproliferative IC50 over 36 hrs by RT-qPCR analysis; type: functional, cell-based; summary of the method: as §1
HN12 [4] = assay: Induction of apoptosis in human HN12 cells assessed as increase in Bcl2 mRNA expression at antiproliferative IC50 over 36 hrs by RT-qPCR analysis; type: functional, cell-based; summary of the method: as §1
[5] = (§2) Antiproliferative activity against human HN12 cells after 48 hrs by ATP-based Cell Titer-Glo assay; type: functional; details: HN12, 48 h
Summary of the method: (§3)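 OCSCC cells cultured with increasing concentrations of purified compound (98% by UPLC-PDA). Read-out was ATP-based luminescent proliferation. Exposure is given as 48 h in the figure legend and 36 h in the text. IC50 values were taken from the dose-response curves. Error bars are SD.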

UMSCC23 [6] = assay: Antiproliferative activity against human UMSCC23 cells after 48 hrs by ATP-based Cell Titer-Glo assay; type: functional; details: for IC50: UMSCC23, 48 h; summary of the method: as §3
UMSCC23 [7] = assay: Induction of apoptosis in human UMSCC23 cells assessed as increase in DR5 mRNA expression at antiproliferative IC50 over 36 hrs by RT-qPCR analysis; type: functional, cell-based; summary of the method: as §1
HN12 [8] = assay: Induction of apoptosis in human HN12 cells assessed as increase in GADD45alpha mRNA expression at antiproliferative IC50 over 36 hrs by RT-qPCR analysis; type: functional, cell-based; summary of the method: as §1
UMSCC23 [9] = assay: Induction of apoptosis in human UMSCC23 cells assessed as increase in NOXA mRNA expression at antiproliferative IC50 over 36 hrs by RT-qPCR analysis; type: functional, cell-based; summary of the method: as §1
HN12 [10] = assay: Induction of apoptosis in human HN12 cells assessed as genomic DNA laddering after 48 hrs by agarose gel electrophoresis method; type: functional, cell-based
Summary of the method: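 HN12 cells treated for 48 h at the proliferation-assay IC50 and at a semilog dose above and below it. Genomic DNA was resolved electrophoretically and scored for laddering.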

HN12 [11] = assay: Induction of apoptosis in human HN12 cells assessed as increase in NOXA mRNA expression at antiproliferative IC50 over 36 hrs by RT-qPCR analysis; type: functional, cell-based; summary of the method: as §1
HN12 [12] = assay: Induction of apoptosis in human HN12 cells assessed as increase in DR5 mRNA expression at antiproliferative IC50 over 36 hrs by RT-qPCR analysis; type: functional, cell-based; summary of the method: as §1
HN12 [13] = assay: as §2; type: functional; summary of the method: as §3

permeability [1] [%] | SMILES | Activity (UMSCC23 [2]) | Activity (UMSCC23 [3]) | Activity (HN12 [4]) | IC50 [5] [µM] | IC50 (UMSCC23 [6]) [µM] | Activity (UMSCC23 [7]) | Activity (HN12 [8]) | Activity (UMSCC23 [9]) | Activity (HN12 [10]) | Activity (HN12 [11]) | Activity (HN12 [12]) | Activity (HN12 [13]) | Activity (UMSCC23 [6])
12 | C[C@]12C=CC(=O)C=C1CC[C@@H]1[C@@H]2C(=O)C[C@@]2(C)[C@H]1CC[C@]2(O)C(=O)CO [PREDNISONE] | – | – | – | – | – | – | – | – | – | – | – | – | –
35 | C=CC1=C[C@@H]2[C@@H]3O[C@](O)(CC[C@H](O)[C@@H](C)C[C@@H](O)C3=O)CC(=O)C3=NCC[C@@]32CC1 | Active | Active | Active | 0.117 | 0.229 | Active | Active | Active | Active | Active | Active | – | –

SMILES | permeability [1] [%] | Activity (UMSCC23 [2]) | Activity (UMSCC23 [3]) | Activity (HN12 [4]) | IC50 [5] [µM] | IC50 (UMSCC23 [6]) [µM] | Activity (UMSCC23 [7]) | Activity (HN12 [8]) | Activity (UMSCC23 [9]) | Activity (HN12 [10]) | Activity (HN12 [11]) | Activity (HN12 [12]) | Activity (HN12 [13]) | Activity (UMSCC23 [6])
C=CC1=C[C@@H]2[C@@H]3O[C@]4(CC[C@H](O4)[C@@H](C)C[C@@H](O)C3=O)C[C@H](O)C3=NCC[C@@]32CC1 | 54 | Active | Active | Active | 0.0028 | 0.0032 | Active | Active | Active | Active | Active | Active | Dose-dependent effect | Dose-dependent effect
